Measurements as given in ChEMBL document CHEMBL2163218, “Design, synthesis, and biological and structural evaluations of novel HIV-1 protease inhibitors to combat drug resistance” (J Med Chem, 2012).

Experiments:
[1] = system: Human immunodeficiency virus 1; test: Antiviral activity against wild type HIV1 clade A isolated form HIV1 patient infected in HEK293 cells assessed as reduction in viral replication incubated for 48 hrs by luciferase reporter based assay; assay type: functional, organism-based; conditions: Human immunodeficiency virus 1, clade A, HEK293, 48 h
[2] = system: Human immunodeficiency virus 1; test: Antiviral activity against wild type HIV1 infected in HEK293 cells assessed as reduction in viral replication incubated for 48 hrs by luciferase reporter based assay; assay type: functional, organism-based; conditions: Human immunodeficiency virus 1, HEK293, 48 h
[3] = system: Human immunodeficiency virus 1; test: Antiviral activity against wild type HIV1 clade C isolated form HIV1 patient infected in HEK293 cells assessed as reduction in viral replication incubated for 48 hrs by luciferase reporter based assay; assay type: functional, organism-based; conditions: Human immunodeficiency virus 1, clade C, HEK293, 48 h
[4] = system: Human immunodeficiency virus 1; test: Antiviral activity against multidrug resistant HIV1 MDR1 containing protease M46I, I54V, V82A and L90M mutant infected in HEK293 cells assessed as reduction in viral replication incubated for 48 hrs by luciferase reporter based assay; assay type: functional, organism-based; conditions: Human immunodeficiency virus 1, MDR1, HEK293, 48 h
[5] = system: Human immunodeficiency virus 1; test: Antiviral activity against wild type HIV1 clade B isolated form HIV1 patient infected in HEK293 cells assessed as reduction in viral replication incubated for 48 hrs by luciferase reporter based assay; assay type: functional, organism-based; conditions: Human immunodeficiency virus 1, clade B, HEK293, 48 h
[6] = system: Human immunodeficiency virus 1; test: Antiviral activity against multidrug resistant HIV1 MDRC4 infected in HEK293 cells assessed as reduction in viral replication incubated for 48 hrs by luciferase reporter based assay; assay type: functional, organism-based; conditions: Human immunodeficiency virus 1, MDRC4, HEK293, 48 h
[7] = target: Protease (Human immunodeficiency virus 1, UniProt Q9YQ12); test: Inhibition of wild type HIV1 protease by FRET assay
Summary of the method: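 Recombinant HIV-1 protease Q7K, desalted into 20 mM sodium acetate pH 5, apparent concentration ~50 nM (UV 280 nm). Inhibitors in DMSO, 12 concentrations, added with protease to buffer pH 4.7 (0.1 M NaOAc, 1 M NaCl, 1 mM EDTA, 1 mM DTT, 2% DMSO, 1 mg/mL BSA). Cleavage started by injecting EDANS/DABCYL peptide substrate. Ki from initial velocities fitted to the Morrison equation.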

[8] = target: Human immunodeficiency virus type 1 protease (Human immunodeficiency virus 1, UniProt Q72874, G48V/I54V/L10I/L63P/V82A); test: Inhibition of HIV1 protease L10I, G48V, I54V, L63P and V82A mutant by FRET assay
[9] = target: Human immunodeficiency virus type 1 protease (Human immunodeficiency virus 1, UniProt Q72874, A71V/I50V); test: Inhibition of HIV1 protease I50V, A71V mutant by FRET assay
[10] = target: Human immunodeficiency virus type 1 protease (Human immunodeficiency virus 1, UniProt Q72874, A71V/G73S/I84V/L10I/L63P/L90M); test: Inhibition of HIV1 protease L10I, L63P, A71V, G73S, I84V, L90M mutant by FRET assay

Sequence of Protease (Q9YQ12 whole entry): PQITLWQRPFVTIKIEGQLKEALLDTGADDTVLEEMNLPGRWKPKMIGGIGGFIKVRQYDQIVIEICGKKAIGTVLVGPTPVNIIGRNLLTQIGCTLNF

## CC(C)CN(C[C@@H](O)[C@H](Cc1ccccc1)NC(=O)O[C@H]1CCOC1)S(=O)(=O)c1ccc(N)cc1
[1]
  EC50: 2.6 nM
[2]
  EC50: 3 nM
[3]
  EC50: 3.7 nM
[4]
  EC50: 15.6 nM
[5]
  EC50: 1.8 nM
[6]
  EC50: 17.5 nM

## CC(C)CN(C[C@@H](O)[C@H](Cc1ccccc1)NC(=O)O[C@H]1CO[C@H]2OCC[C@H]21)S(=O)(=O)c1ccc(N)cc1
[1]
  EC50: 0.3 nM
[2]
  EC50: 0.25 nM
[3]
  EC50: 0.18 nM
[4]
  EC50: 0.23 nM
[5]
  EC50: 0.15 nM

## CCCCCN(C[C@@H](O)[C@H](Cc1ccccc1)NC(=O)OCCN1CCNC1=O)S(=O)(=O)c1ccc(OC)cc1
[7]
  Ki: 0.398 nM

## CCCCCN(C[C@@H](O)[C@H](Cc1ccccc1)NC(=O)OCCN1CCOC1=O)S(=O)(=O)c1ccc(OC)cc1
[7]
  Ki: 0.008 nM
[1]
  EC50: 126 nM
[2]
  EC50: 77.1 nM
[3]
  EC50: 158 nM
[4]
  EC50: 300 nM
[5]
  EC50: 52.4 nM
[6]
  EC50: 265 nM

## CCCCCN(C[C@@H](O)[C@H](Cc1ccccc1)NC(=O)O[C@@H]1CCOC1=O)S(=O)(=O)c1ccc(OC)cc1
[7]
  Ki: 65.9 nM

## CCCCCN(C[C@@H](O)[C@H](Cc1ccccc1)NC(=O)OC[C@@H]1CCC(=O)N1)S(=O)(=O)c1ccc(OC)cc1
[7]
  Ki: 0.624 nM

## CCCCCN(C[C@@H](O)[C@H](Cc1ccccc1)NC(=O)O[C@H](C)CC(=O)OC)S(=O)(=O)c1ccc2ncsc2c1
[8]
  Ki: 180 nM
[7]
  Ki: 11.4 nM
[9]
  Ki: 120 nM
[10]
  Ki: 45.9 nM

## CCCCCN(C[C@@H](O)[C@H](Cc1ccccc1)NC(=O)OCCNC(=O)C(F)(F)F)S(=O)(=O)c1ccc2ncsc2c1
[7]
  Ki: 19.7 nM

## CCCCCN(C[C@@H](O)[C@H](Cc1ccccc1)NC(=O)OCCNC(=O)C(Cl)Cl)S(=O)(=O)c1ccc2ncsc2c1
[1]
  EC50: 79.2 nM
[2]
  EC50: 38.3 nM
[3]
  EC50: 67 nM
[4]
  EC50: 254 nM
[5]
  EC50: 30.3 nM
[6]
  EC50: 285 nM

## CCCCCN(C[C@@H](O)[C@H](Cc1ccccc1)NC(=O)O[C@H](C)CCC(C)=O)S(=O)(=O)c1ccc2ncsc2c1
[7]
  Ki: 3.38 nM

## CCCCCN(C[C@@H](O)[C@H](Cc1ccccc1)NC(=O)OCCNC(=O)OC(C)(C)C)S(=O)(=O)c1ccc2ncsc2c1
[7]
  Ki: 1.29 nM

## CCCCCN(C[C@@H](O)[C@H](Cc1ccccc1)NC(=O)OC[C@@H](C)C(=O)OC)S(=O)(=O)c1ccc2ncsc2c1
[7]
  Ki: 3.34 nM

## CCCCCN(C[C@@H](O)[C@H](Cc1ccccc1)NC(=O)OCCN1CCNC1=O)S(=O)(=O)c1ccc2ncsc2c1
[7]
  Ki: 0.217 nM
[1]
  EC50: 99.7 nM
[2]
  EC50: 83.8 nM
[3]
  EC50: 130 nM
[4]
  EC50: 237 nM
[5]
  EC50: 53.9 nM
[6]
  EC50: 274 nM

## CCCCCN(C[C@@H](O)[C@H](Cc1ccccc1)NC(=O)OCCN1CCOC1=O)S(=O)(=O)c1ccc2ncsc2c1
[7]
  Ki: 0.017 nM
[1]
  EC50: 96.3 nM
[2]
  EC50: 73 nM
[3]
  EC50: 120 nM
[4]
  EC50: 259 nM
[5]
  EC50: 41.1 nM
[6]
  EC50: 420 nM

## CCCCCN(C[C@@H](O)[C@H](Cc1ccccc1)NC(=O)O[C@@H]1CCOC1=O)S(=O)(=O)c1ccc2ncsc2c1
[7]
  Ki: 42.1 nM

## CCCCCN(C[C@@H](O)[C@H](Cc1ccccc1)NC(=O)OC[C@@H]1CCC(=O)N1)S(=O)(=O)c1ccc2ncsc2c1
[1]
  EC50: 82.7 nM
[2]
  EC50: 58.9 nM
[3]
  EC50: 96.5 nM
[4]
  EC50: 130 nM
[5]
  EC50: 44.8 nM
[6]
  EC50: 174 nM

## CC[C@H](C)CN(C[C@@H](O)[C@H](Cc1ccccc1)NC(=O)OCCNC(=O)C(F)(F)F)S(=O)(=O)c1ccc2ncsc2c1
[7]
  Ki: 9.13 nM

## CC[C@H](C)CN(C[C@@H](O)[C@H](Cc1ccccc1)NC(=O)OCCNC(=O)C(Cl)Cl)S(=O)(=O)c1ccc2ncsc2c1
[1]
  EC50: 64.1 nM
[2]
  EC50: 43 nM
[3]
  EC50: 88 nM
[4]
  EC50: 144 nM
[5]
  EC50: 28.6 nM
[6]
  EC50: 189 nM

## CC[C@H](C)CN(C[C@@H](O)[C@H](Cc1ccccc1)NC(=O)OCCNC(=O)OC(C)(C)C)S(=O)(=O)c1ccc2ncsc2c1
[1]
  EC50: 231 nM
[2]
  EC50: 198 nM
[3]
  EC50: 331 nM
[4]
  EC50: 756 nM
[5]
  EC50: 183 nM
[6]
  EC50: 918 nM

## CC[C@H](C)CN(C[C@@H](O)[C@H](Cc1ccccc1)NC(=O)OC[C@@H](C)C(=O)OC)S(=O)(=O)c1ccc2ncsc2c1
[7]
  Ki: 1.39 nM

## CC[C@H](C)CN(C[C@@H](O)[C@H](Cc1ccccc1)NC(=O)OCCN1CCNC1=O)S(=O)(=O)c1ccc2ncsc2c1
[1]
  EC50: 31.4 nM
[2]
  EC50: 34.8 nM
[3]
  EC50: 49.3 nM
[4]
  EC50: 50.4 nM
[5]
  EC50: 21.6 nM
[6]
  EC50: 88.1 nM

## CC[C@H](C)CN(C[C@@H](O)[C@H](Cc1ccccc1)NC(=O)OCCN1CCOC1=O)S(=O)(=O)c1ccc2ncsc2c1
[7]
  Ki: 0.005 nM
[1]
  EC50: 21.2 nM
[2]
  EC50: 33.3 nM
[3]
  EC50: 36.2 nM
[4]
  EC50: 32.2 nM
[5]
  EC50: 12 nM
[6]
  EC50: 73.6 nM

## CC[C@H](C)CN(C[C@@H](O)[C@H](Cc1ccccc1)NC(=O)OC[C@@H]1CCC(=O)N1)S(=O)(=O)c1ccc2ncsc2c1
[1]
  EC50: 25.1 nM
[2]
  EC50: 15.5 nM
[3]
  EC50: 13.2 nM
[4]
  EC50: 21.1 nM
[5]
  EC50: 16.4 nM
[6]
  EC50: 35.6 nM

## CCCCCN(C[C@@H](O)[C@H](Cc1ccccc1)NC(=O)O[C@H](C)CC(=O)OC)S(=O)(=O)c1ccc(OC)cc1
[7]
  Ki: 17.2 nM

## CCCCCN(C[C@@H](O)[C@H](Cc1ccccc1)NC(=O)OCCNC(=O)C(F)(F)F)S(=O)(=O)c1ccc(OC)cc1
[7]
  Ki: 31.4 nM

## CCCCCN(C[C@@H](O)[C@H](Cc1ccccc1)NC(=O)O[C@H](C)CCC(C)=O)S(=O)(=O)c1ccc(OC)cc1
[7]
  Ki: 6.98 nM

## CCCCCN(C[C@@H](O)[C@H](Cc1ccccc1)NC(=O)OCCNC(=O)OC(C)(C)C)S(=O)(=O)c1ccc(OC)cc1
[7]
  Ki: 2.95 nM

## CC[C@H](C)CN(C[C@@H](O)[C@H](Cc1ccccc1)NC(=O)OC(C)(C)C)S(=O)(=O)c1ccc2ncsc2c1
[7]
  Ki: 0.243 nM

## CC[C@H](C)CN(C[C@@H](O)[C@H](Cc1ccccc1)NC(=O)OCCNC(=O)C(F)(F)F)S(=O)(=O)c1ccc(OC)cc1
[7]
  Ki: 11.9 nM

## CC[C@H](C)CN(C[C@@H](O)[C@H](Cc1ccccc1)NC(=O)OCCNC(=O)C(Cl)Cl)S(=O)(=O)c1ccc(OC)cc1
[1]
  EC50: 51.3 nM
[2]
  EC50: 39.1 nM
[3]
  EC50: 84.6 nM
[4]
  EC50: 123 nM
[5]
  EC50: 30.7 nM
[6]
  EC50: 159 nM

## CC[C@H](C)CN(C[C@@H](O)[C@H](Cc1ccccc1)NC(=O)O[C@H](C)CCC(C)=O)S(=O)(=O)c1ccc(OC)cc1
[7]
  Ki: 0.426 nM

## CC[C@H](C)CN(C[C@@H](O)[C@H](Cc1ccccc1)NC(=O)OCCNC(=O)OC(C)(C)C)S(=O)(=O)c1ccc(OC)cc1
[7]
  Ki: 2.01 nM

## CC[C@H](C)CN(C[C@@H](O)[C@H](Cc1ccccc1)NC(=O)OC[C@@H](C)C(=O)OC)S(=O)(=O)c1ccc(OC)cc1
[1]
  EC50: 24.9 nM
[2]
  EC50: 30.9 nM
[3]
  EC50: 36.3 nM
[4]
  EC50: 41.8 nM
[5]
  EC50: 20.6 nM
[6]
  EC50: 56 nM

## CC[C@H](C)CN(C[C@@H](O)[C@H](Cc1ccccc1)NC(=O)OCCN1CCNC1=O)S(=O)(=O)c1ccc(OC)cc1
[1]
  EC50: 95.4 nM
[2]
  EC50: 84.4 nM
[3]
  EC50: 135 nM
[4]
  EC50: 113 nM
[5]
  EC50: 57.3 nM
[6]
  EC50: 132 nM

## CC[C@H](C)CN(C[C@@H](O)[C@H](Cc1ccccc1)NC(=O)OCCN1CCOC1=O)S(=O)(=O)c1ccc(OC)cc1
[1]
  EC50: 43.3 nM
[2]
  EC50: 40.5 nM
[3]
  EC50: 57.3 nM
[4]
  EC50: 56.1 nM
[5]
  EC50: 27.8 nM
[6]
  EC50: 74.4 nM

## CC[C@H](C)CN(C[C@@H](O)[C@H](Cc1ccccc1)NC(=O)O[C@@H]1CCOC1=O)S(=O)(=O)c1ccc(OC)cc1
[7]
  Ki: 35.1 nM

## CC[C@H](C)CN(C[C@@H](O)[C@H](Cc1ccccc1)NC(=O)OC[C@@H]1CCC(=O)N1)S(=O)(=O)c1ccc(OC)cc1
[1]
  EC50: 64.5 nM
[2]
  EC50: 43.9 nM
[3]
  EC50: 44.1 nM
[4]
  EC50: 37.1 nM
[5]
  EC50: 38.5 nM
[6]
  EC50: 72.2 nM
